Key:
[1] = molecular target: Protein kinase C, PKC; classical (Rattus norvegicus, UniProt P05696+P68403+P63319); test: Inhibition of protein kinase C was evaluated as Inhibitory concentration; assay type: protein assay
Outline: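 Rat brain PKC; procedure as in earlier work; triplicate points per assay; IC50 is the mean of at least two independent assays.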

[2] = Inhibition of protein kinase A was evaluated as Inhibitory concentration
Outline: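 PKA from bovine heart; procedure as in earlier work; triplicate points per assay; IC50 is the mean of at least two independent assays.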

[3] = Inhibition of rat liver casein kinase II
[4] = (§1) Inhibition of rabbit muscle phosphorylase kinase (PhK); parameters: species or system Oryctolagus cuniculus
[5] = Inhibition of human neutrophil protein kinase C (PKC)
[6] = Inhibition of human platelet protein kinase C (PKC)
[7] = molecular target: cAMP-dependent protein kinase (PKA) (Homo sapiens, UniProt P22694+P17612+P22612); test: Inhibition of human neutrophil protein kinase A (PKA); assay type: protein assay
[8] = molecular target: Protein kinase C (PKC); test: Inhibition of protein kinase C (PKC) of rat brain
[9] = Antagonistic effect on allogenic mixed lymphocyte reaction; assay type: functional
Outline: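 Allogeneic mixed lymphocyte reaction run by a published method; triplicate points per assay; IC50 is the mean of at least three independent assays.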

[10] = molecular target: Tyrosine-protein kinase Lck (Homo sapiens, UniProt P06239); test: Inhibition of human p56 lck
[11] = species: Homo sapiens; test: Inhibition of TPA-stimulated 47-kDa protein phosphorylation in platelets; assay type: functional
Outline: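 Procedure as in earlier work; TPA-stimulated 47-kDa protein phosphorylation in platelets; triplicate points per assay; IC50 is the mean of at least three independent assays.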

[12] = molecular target: Proto-oncogene tyrosine-protein kinase Src (Homo sapiens, UniProt P12931); test: Inhibition of human p60 c-src
Outline: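 Human p60c-src (20 units) with angiotensin II substrate (60 µg), 10 µM [γ-32P]ATP, 10 mM MgCl2, in 50 mM HEPES, 0.1 mM EDTA, 0.015% Brij 35, pH 7.5; final DMSO 10%. Incubated 60 min at 30 °C, stopped with 40 mM EDTA. Aliquots spotted on phosphocellulose paper, washed with orthophosphoric acid, counted by liquid scintillation.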

[13] = molecular target: Protein kinase C, PKC; classical/novel; test: Antagonistic effect on TPA-stimulated CD3 down-regulation in T-cells; assay type: functional
Outline: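 Procedure as in earlier work; TPA-stimulated CD3 down-regulation in T-cells; triplicate points per assay; IC50 is the mean of at least two independent assays.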

[14] = as §1; parameters: species or system Oryctolagus cuniculus; remark: listed apart in the source
Outline: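 Rabbit muscle phosphorylase kinase; procedure as in earlier work; triplicate points per assay; IC50 is the mean of at least two independent assays.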

Sequence of Tyrosine-protein kinase Lck (P06239 whole entry): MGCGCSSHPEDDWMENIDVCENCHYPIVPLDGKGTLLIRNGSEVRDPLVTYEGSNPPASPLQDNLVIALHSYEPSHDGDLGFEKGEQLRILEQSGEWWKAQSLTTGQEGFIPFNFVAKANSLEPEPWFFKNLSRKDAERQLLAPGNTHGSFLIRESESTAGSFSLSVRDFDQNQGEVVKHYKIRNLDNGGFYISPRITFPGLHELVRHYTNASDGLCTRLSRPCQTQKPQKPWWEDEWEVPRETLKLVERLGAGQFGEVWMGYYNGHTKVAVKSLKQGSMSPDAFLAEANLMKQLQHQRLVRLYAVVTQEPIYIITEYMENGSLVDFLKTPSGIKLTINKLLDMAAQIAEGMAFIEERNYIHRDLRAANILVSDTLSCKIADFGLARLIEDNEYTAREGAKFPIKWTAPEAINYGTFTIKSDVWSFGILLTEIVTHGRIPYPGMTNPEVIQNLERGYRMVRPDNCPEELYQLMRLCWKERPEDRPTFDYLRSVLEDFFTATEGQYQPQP
Sequence of Proto-oncogene tyrosine-protein kinase Src (P12931 2-536 limits assumed): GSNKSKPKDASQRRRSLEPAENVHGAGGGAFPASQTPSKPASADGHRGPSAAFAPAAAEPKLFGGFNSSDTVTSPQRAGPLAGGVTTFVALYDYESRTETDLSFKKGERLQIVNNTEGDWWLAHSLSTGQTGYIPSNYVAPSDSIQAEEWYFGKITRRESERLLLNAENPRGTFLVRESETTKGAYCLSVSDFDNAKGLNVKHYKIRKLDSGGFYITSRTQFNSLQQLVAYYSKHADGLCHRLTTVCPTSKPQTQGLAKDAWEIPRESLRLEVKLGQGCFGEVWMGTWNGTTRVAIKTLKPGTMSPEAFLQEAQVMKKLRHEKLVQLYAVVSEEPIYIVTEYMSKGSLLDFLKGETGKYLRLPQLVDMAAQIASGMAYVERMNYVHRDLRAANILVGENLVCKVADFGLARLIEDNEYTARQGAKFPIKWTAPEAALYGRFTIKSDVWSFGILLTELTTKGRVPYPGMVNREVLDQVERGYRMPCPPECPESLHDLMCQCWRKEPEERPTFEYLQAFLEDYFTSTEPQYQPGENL

| IC50 [1] | IC50 [2] | SMILES | further results |
| --- | --- | --- | --- |
| 540 nM | 3.2 µM | Cn1cc(C2=C(c3c4n(c5ccccc35)CCNC4)C(=O)NC2=O)c2ccccc21 |  |
| 9.8 nM | 4.8 µM | CNCC1CCn2c(c(C3=C(c4cn(C)c5ccccc45)C(=O)NC3=O)c3ccccc32)C1.Cl (stereo not drawn) |  |
| 42 nM | 8.6 µM | CN(C)CC1CCn2c(c(C3=C(c4cn(C)c5ccccc45)C(=O)NC3=O)c3ccccc32)C1.Cl (stereo not drawn) | IC50 [3]: > 100 µM; IC50 [4]: 1100 nM; IC50 [5]: 32 nM; IC50 [6]: 45 nM; IC50 [7]: 5.9 µM; IC50 [8]: 0.042 µM; IC50 [9]: 540 nM; IC50 [10]: > 100 µM; IC50 [11]: 950 nM; IC50 [12]: > 100 µM |
| 23 nM | 4.5 µM | Cl.Cn1cc(C2=C(c3c4n(c5ccccc35)CC(CCN)CC4)C(=O)NC2=O)c2ccccc21 (stereo not drawn) |  |
| 75 nM |  | Cn1cc(C2=C(c3cn(CCCN)c4ccccc34)C(=O)NC2=O)c2ccccc21 |  |
| 14 nM | 3.9 µM | Cn1cc(C2=C(c3c4n(c5ccccc35)CC(CN)C4)C(=O)NC2=O)c2ccccc21 (stereo not drawn) |  |
| 47 nM | 24 µM | Cn1cc(C2=C(c3c4n(c5ccccc35)CCC(CCN)C4)C(=O)NC2=O)c2ccccc21 (stereo not drawn) |  |
| 4.1 nM | 12.1 µM | Cn1cc(C2=C(c3c4n(c5ccccc35)CC[C@H](CN)C4)C(=O)NC2=O)c2ccccc21 |  |
| 210 nM | 68 µM | Cn1cc(C2=C(c3c4n(c5ccccc35)CCC4)C(=O)NC2=O)c2ccccc21 |  |
| 450 nM | > 100 µM | Cn1cc(C2=C(c3c4n(c5ccccc35)CCCCC4)C(=O)NC2=O)c2ccccc21 |  |
| 10 nM | 0.9 µM | Cn1cc(C2=C(c3c4n(c5ccccc35)CC[C@@H](CN)C4)C(=O)NC2=O)c2ccccc21 |  |
| 49 nM | 92.5 µM | Cn1cc(C2=C(c3c4n(c5ccccc35)CCC(C[N+](C)(C)C)C4)C(=O)NC2=O)c2ccccc21 (stereo not drawn) |  |
| 16.5 nM | 2.6 µM | Cn1cc(C2=C(c3c4n(c5ccccc35)CCC(CN)CC4)C(=O)NC2=O)c2ccccc21 (stereo not drawn) |  |
| 135 nM | 4.1 µM | Cn1cc(C2=C(c3c4n(c5ccccc35)CC(N)CC4)C(=O)NC2=O)c2ccccc21 (stereo not drawn) |  |
| 110 nM | 3.3 µM | Cn1cc(C2=C(c3c4n(c5ccccc35)CCC(N)C4)C(=O)NC2=O)c2ccccc21 (stereo not drawn) |  |
| 7.6 nM | 2.8 µM | Cn1cc(C2=C(c3c4n(c5ccccc35)CCC(CN)C4)C(=O)NC2=O)c2ccccc21 (stereo not drawn) | IC50 [13]: 0.6 µM; IC50 [3]: > 100 µM; IC50 [14]: 1300 nM; IC50 [5]: 4.8 nM; IC50 [6]: 12 nM; IC50 [7]: 1.2 µM; IC50 [8]: 0.0076 µM; IC50 [9]: 470 nM; IC50 [10]: > 100 µM; IC50 [11]: 460 nM; IC50 [12]: > 100 µM |
| 155 nM | 23 µM | Cn1cc(C2=C(c3c4n(c5ccccc35)CCCC4)C(=O)NC2=O)c2ccccc21 |  |
| 272 nM | 34 µM | Cn1cc(C2=C(c3c4n(c5ccccc35)CCCC(CN)C4)C(=O)NC2=O)c2ccccc21 (stereo not drawn) |  |
| 100 nM | 2.4 µM | Cn1cc(C2=C(c3c4n(c5ccccc35)CCC(N)CC4)C(=O)NC2=O)c2ccccc21 (stereo not drawn) |  |
| 400 nM | 12.8 µM | Cn1cc(C2=C(c3c4n(c5ccccc35)CC(CN)CCC4)C(=O)NC2=O)c2ccccc21 (stereo not drawn) |  |
| 15 nM | 1.1 µM | Cn1cc(C2=C(c3c4n(c5ccccc35)CC(CN)CC4)C(=O)NC2=O)c2ccccc21 (stereo not drawn) |  |
|  |  | CN[C@@H]1C[C@H]2O[C@@](C)([C@@H]1OC)n1c3ccccc3c3c4c(c5c6ccccc6n2c5c31)C(=O)NC4 [STAUROSPORINE] | IC50 [5]: 2.5 nM |

— ChEMBL document CHEMBL1126671 (J Med Chem, 1993)
